The full list was thinned out, with hits kept by preference.
H69AR growth 86K: proliferation blockers of H69AR lung cancer cells, primary screen, cell-based, human, 86K library; viability, % at 10 µM; actives 6% (n = 85,000); AID 598, 2007; H69AR lung tumor viability, ATP luminescence, 72 h; active compounds read low;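 active = viability at or below 40%; inactive = viability above 40%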;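 also: multidrug resistant small cell line overexpressing MRP-1 efflux transporter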
HUVEC inhibit: inhibitors of HUVEC proliferation, primary screen, cell-based, 384-well | CellTiter-Glo luminescence, 72 h; active compounds read low | viability, % at 10 µM (by protocol) | actives 1.1% (n = 86,000);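 active = viability at or below 30%; inactive = viability above 30%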
Lung fibro prol: antiproliferative effect on LL 47 fibroblasts – human, LL 47 cells, CellTiter-Glo luminescence, primary screen; LL 47 human lung fibroblast viability, ATP luminescence; active compounds read low; viability, % at 10 µM; actives 1.1% (n = 85,000);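 active = viability at or below 50% in the single dose screen; inactive = viability above 50%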;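 also: compound exposure lasted 72 h before the ATP readout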
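Times – overnight cell rest, 72 h compound treatment at 37 °C · Test system – human lung fibroblast line LL 47, low passage · Amount – 1,150 cells in each well · Controls – cell-only wells, no compound · Doses – 0.1% DMSO in all compound wells · Measured by – CellTiter-Glo luminescence · Buffer or medium – IMEM plus 15% FBS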
HCT116 bCat-KO: primary screen for growth suppressors in beta-catenin knockout HCT116 cells (colon tumor, human); actives 1.5% (n = 140,000); HCT116 beta-catenin knockout viability, CellTiter-Glo, 60 h; active compounds read low; viability, % at 10 µM; AID 818, 2007;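 active = viability at or under a set limit, the compound median less 4 SD, cut at about 6% in these data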
PTEN del growth: growth suppression of PTEN-null HCT116, primary screen, cell-based, CellTiter-Glo; actives 1.2% (n = 140,000); HCT116 PTEN-null viability, 60 h; active compounds read low; viability, % at 10 µM;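 active = viability at or below a set limit, 4 SD under the median of all tested compounds, cut at about 3.7% in these data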;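 also: PTEN knockout HCT116 line with beta catenin targeted HCT116 as companion control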
Numbers stand for hits; - = inactive; . = not tested or not shown.

SMILES	H69AR growth 86K	HUVEC inhibit	Lung fibro prol	HCT116 bCat-KO	PTEN del growth
COc1cccc(C2=CC(c3ccc(N(C)C)cc3)n3nnnc3N2)c1 (stereo not drawn)	14.9	-	-	-	-
COc1coc(C(O)CN)cc1=O (stereo not drawn)	.	.	.	-	-
COc1ccc(C2CC(c3cccs3)=Nc3ccccc3S2)cc1 (stereo not drawn)	17	-	-	-	-
NC(=O)Cn1c(S(=O)(=O)Cc2ccccc2)nc2ccccc21	-	-	-	.	.
Cc1nnc(SCc2ccccc2)nc1/C=C/NOCc1ccc(Cl)cc1Cl	2.3	-	-	-	-
Cc1cc(=O)oc2cc(NC(=O)C3COc4ccccc4O3)ccc12 (stereo not drawn)	39	-	-	-	-
COc1ccccc1-c1c(C)nn2c(C)cc(C)nc12	-	-	-	-	-
O=C1N(Nc2ccccc2)C(c2ccc(Br)cc2)C12CCCCC2 (stereo not drawn)	19	-	-	-	-
COc1c(/C=N/NC(N)=S)c(C)nn1-c1ccccc1	.	.	.	-	-
CC(Oc1ccc(Cl)cc1Cl)c1nc(-c2ccc(NC(=O)c3ccccn3)cc2)no1 (stereo not drawn)	29	-	-	-	-
CCN(CC)S(=O)(=O)c1ccc2[nH]cc(C(=O)NCCC3=CCCCC3)c(=O)c2c1	8.5	-	-	-	-
C=CCn1c(C)cc(C(=O)COC(=O)c2ccc3c(c2)NC(=O)CS3)c1C	.	.	.	-	-
CCCCOc1ccccc1C1CC(=O)NC2=C1C(=O)CCC2 (stereo not drawn)	27.8	-	47.5	-	-
C=CCn1nc([N+](=O)[O-])nc1Sc1cccc2cccnc12	.	.	.	2.1	1.8
Cc1ccc(OCC(=O)N2CCN(c3nnc(-c4ccccc4)c4ccccc34)CC2)cc1	-	-	-	-	-
C/C(=N/NC(=O)CNC(=O)COc1ccccc1)c1ccco1	.	.	.	-	-
Cn1c(C(=O)NCCCN2CCOCC2)cc2c(=O)n(C)c3ccccc3c21	-	-	-	-	-
CCCCCCc1cc2cc(S(=O)(=O)c3ccc(F)c(Cl)c3)c(=O)oc2cc1O	.	.	.	2.9	3.1
Cc1nc(-c2ccc(O)c(O)c2)cs1	-	-	-	-	-
Cc1ccc(S(=O)(=O)N2CCC(=O)N(CCOCc3ccc(F)cc3)CC2)cc1	.	.	.	-	-
CC1=NN(C(=O)c2c(Br)c(C)nn2C)C(O)(C(F)(F)F)C1 (stereo not drawn)	.	.	.	-	-
O=C(CCc1ccccc1)Nc1ccc(Cl)cn1	29.8	-	-	-	-
COCCN(C(=O)CCl)C(C(=O)NC1CCCCC1)c1ccccc1C (stereo not drawn)	.	.	.	5.2	3.2
O=C(Nc1ccc2nc(-c3cccnc3)[nH]c2c1)c1ccco1	-	-	-	-	-
Cc1ccc(C(=O)N(Nc2nc3ccccc3s2)C(=O)c2ccc(C)cc2)cc1	.	.	.	-	-
SMILES	H69AR growth 86K	HUVEC inhibit	Lung fibro prol	HCT116 bCat-KO	PTEN del growth
CCOC(=O)c1sc(NCC2CCCO2)nc1C (stereo not drawn)	-	-	-	-	-
COc1cc2ccccc2cc1C(=O)Nc1ccc(N2CCN(C)CC2)cc1	7.1	9.0	-	.	.
CC1CCCC(NC(=O)COC(=O)CN2C(=O)C3CCCCC3C2=O)C1C (stereo not drawn)	.	.	.	-	-
O=C(O)c1cn(-c2ccccc2)nc1-c1ccncc1	-	-	-	-	-
COc1ccc(-c2cc(-c3ccccc3)c(C#N)c(S(C)(=O)=O)n2)cc1	3.6	26	-	1.1	0.9
O=C(CSc1nnc2c3c4c(sc3ncn12)CCCC4)NCc1ccco1	28.4	-	-	-	-
Cc1ccc(NC2=C(Cl)C(=O)c3ccccc3C2=O)cc1	.	.	.	0.9	0.8
O=C(NC(=S)Nc1ccc2c(c1)C(=O)c1ccccc1C2=O)c1ccc(F)cc1	.	.	.	-	-
Cc1ccc(-c2nc3cnccn3c2Nc2ccc3c(c2)OCCO3)o1	-	-	-	-	-
CCCCc1ccc(-c2nc(NC(=O)C3C4CCC(O4)C3C(=O)O)sc2C)cc1 (stereo not drawn)	.	.	.	-	-
CCN1C(=O)/C(=C2/Sc3ccc(OC)cc3N2C)SC1=Nc1cccc(O)c1	24	-	-	-	-
O=C(Cc1ccccc1)N/N=C/c1ccc([N+](=O)[O-])s1	.	.	.	1.4	1.0
N#Cc1c(N)c(C#N)c(-c2ccc(O)cc2)c2c1CCCC2	-	-	-	-	-
CSc1cccc(NC(=O)Nc2ccc(Cl)cc2)c1	-	-	-	-	-
COc1cc(C(=O)Nc2nc(OC)c(-c3ccccc3)c(OC)n2)cc(OC)c1OC	32	-	-	-	-
CC1CN(S(=O)(=O)c2cccc(C(=O)Nc3ccc4c(c3)CCC4)c2)CC(C)O1 (stereo not drawn)	.	.	.	-	-
CC1=C(C)CS(=O)N(S(=O)(=O)c2ccc(Cl)cc2)C1 (stereo not drawn)	-	-	47	-	-
COC(=O)c1ccc(C(=O)OC)c(NC(=O)CN(C)Cc2ccccc2)c1	.	.	.	-	-

Compound activity deposited in PubChem by SRMLSC.
